Test [1] concerns the target GABA-A receptor; anion channel. The test is described as follows: (§1) Displacement of [3H]flunitrazepam from GABA-A benzodiazepine receptor of rat cortical membranes. Type of test: cell membranes, Membrane. The method, boiled down: (§2)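 Rat membranes incubated 60 min at 4 °C with [3H]flunitrazepam, 50 µg membrane protein and graded test drug in 200 µL containing NaCl, 10 mM Hepes/Tris pH 7.4 and 1 mM MgCl2; bound ligand separated by rapid filtration on GF/B; mean affinity, SE ≤10% of mean.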

In test [2] the target is T1, GABA-A receptor; anion channel (Rattus norvegicus) (UniProt O09028+P15431+P18506+P18508+P19969+P20236+P23574+P23576+P28471+P28473+P30191+P62813+P63079+P63138+Q91ZM7+Q9ES14). Nature of the test: Shift in [35S]TBPS binding to GABA-A Benzodiazepine receptor of rat brain membrane.
Test [3] concerns the target T2, GABA-A receptor; alpha-1/beta-2/gamma-2 (Homo sapiens) (UniProt P14867+P47870+P18507). The test is described as follows: (§3) In vitro GABA-mediated chloride current in A293 cells expressing GABA-A benzodiazepine receptor alpha-1-beta-2-gamma-2 subunits at 5 uM. Type of test: functional, cell-based. The settings on record: HEK293.
The species entered for test [4] is Mus musculus. Nature of the test: Ability to antagonize the muscle relaxation effect in mice caused by a benzodiazepine full agonist, triazolam. The format is functional. The method, boiled down:
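Muscle relaxation induced by triazolam; test compound and triazolam given separately, traction scored 30 min after dosing; ED50 for blocking the relaxant effect.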

Test [5] deals with Mus musculus. Nature of the test: In vivo acute electroshock physical dependence activity in mice; Active. The format is functional, organism-based.
The subject of another test is Rattus norvegicus. Nature of the test: In vivo efficacy evaluated for ability to antagonize metrazole induced clonic convulsions in rat after ip injection. Type of test: functional.
Test [6] concerns the target T2, GABA-A receptor; alpha-1/beta-2/gamma-2 (Homo sapiens). The test is described as §3. The format is functional, cell-based. To be noted: HEK293. The source holds these as a separate data set.
The target of test [7] is T1, GABA-A receptor; anion channel (Rattus norvegicus). The description is as §1. Further details: concentration or dose not given beside the values. Type of test: cell membranes. The settings on record: Membrane, concentration not given here. The essentials: as §2
Test [8] deals with Mus musculus. Nature of the test: In vivo acute electroshock physical dependence activity in mice; Not active. Type of test: functional, organism-based.
Test [9] concerns Mus musculus. Nature of the test: In vivo efficacy is evaluated by percent control of cerebellar GMP levels in (drug+stress) treated mice/mice under stress. The format is functional. Also noted: concentration or dose not given beside the values. The essentials:
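Male CF-1 mice given drug orally in vehicle 122 before electric footshock stress, controls given vehicle (1 mL/100 g); killed 30 min after treatment; cerebellum homogenized in 1% perchloric acid, iced 30 min, boiled 5 min, spun 17000g 20 min; supernatant cGMP by radioimmunoassay, expressed as % of stress control.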

SMILES strings stand for the structures. Activity calls are given as the source filed them. The rule behind the calls is not given here.

Usually Ki stands for the equilibrium dissociation constant of an inhibitor or competing ligand from its target. By ED50 is commonly meant the dose that gives a 50% effect, or the effect in half of the subjects. In test [1], `C[C@H]1CN(C(=O)N2Cc3c(C(=O)OC(C)(C)C)ncn3-c3ccc(C(F)(F)F)cc32)C[C@H](C)N1` gave a Ki of 277 nM. Moreover, the Shift in test [2] came to 0.41. The Change in Cl- current in [3] amounted to 1; in test [6], 0.5. Further, the ED50 is over 30 mg/kg in the test listed under Mus musculus [4] and 39.7 mg/kg in the test with Rattus norvegicus. Also, in the test on Mus musculus [5], the Acute electroshock activity result is “Active”.
A word on the inhibition: it is the share of the control response that was lost under treatment. In the case of `CC1(C)CN(C(=O)N2Cc3c(C(=O)OC(C)(C)C)ncn3-c3ccc(Cl)cc32)CCN1`, the inhibition in [7] amounted to 13%. In test [1], this compound had an inhibitory constant (Ki) of 3.03 nM. Moreover, the Shift in test [2] is -0.01. In addition, the Change in Cl- current in test [3] stood at 0; in test [6], 0.33. Besides, the values for the ED50 in the test filed under Mus musculus [4] and in the test on Rattus norvegicus were over 30 mg/kg and over 50 mg/kg, respectively. The Acute electroshock activity entry in the test on Mus musculus [8] is “inactive”.
Turning to `C[C@H]1CN(C(=O)N2Cc3c(C(=O)OC(C)(C)C)ncn3-c3ccc(C(F)(F)F)cc32)CCN1`, in test [7], the inhibition came out at 21%. The Ki in [1] turned out to be 42.8 nM. In addition, the Shift in test [2] was 0.54. Besides, the Change in Cl- current in test [3] turned out to be 0.7; in test [6], 0.8. Also, the ED50 in the test listed under Mus musculus [4] is over 30 mg/kg; in the test with Rattus norvegicus, 25 mg/kg. Also, in the test on Mus musculus [9], the Control is 82%. Also, the Acute electroshock activity result with Mus musculus [8] was “inactive”.
In turn, `Cc1ccc2c(c1)N(C(=O)N1C[C@H](C)N[C@@H](C)C1)Cc1c(C(=O)OC(C)(C)C)ncn1-2` had an inhibition in test [7] of 17%. This compound also came in with a Ki in [1] of 25.6 nM. Further, the Shift in test [2] is 0.77. The Change in Cl- current in [3] and in [6] was 1.3 each time. In addition, the ED50 was over 30 mg/kg in the test listed under Mus musculus [4] and 7.4 mg/kg in the test with Rattus norvegicus. This compound yielded a Control in the test on Mus musculus [9] of 79%. In addition, the Acute electroshock activity entry in the test with Mus musculus [5] is “Active”.
With `CC1CN(C(=O)N2Cc3c(C(=O)OC(C)(C)C)ncn3-c3ccc(Cl)cc32)CCN1` (centres undefined), the inhibition in test [7] worked out at 68%. The affinity in test [1], expressed as Ki, was 4.48 nM. The Shift in test [2] was 0.18. Moreover, the Change in Cl- current in [3] came to 0.17; in test [6], 0.5. Besides, the values for the ED50 in the test listed under Mus musculus [4] and in the test on Rattus norvegicus were over 30 mg/kg and 8.8 mg/kg, respectively. Also, the Acute electroshock activity result in the test on Mus musculus [5] was “Active”.
The compound `C[C@@H]1CN(C(=O)N2Cc3c(C(=O)OC(C)(C)C)ncn3-c3cccc(Cl)c32)C[C@H](C)N1C` returned an inhibition in test [7] of 49%. In test [1], this compound yielded a Ki of 56.3 nM. In addition, the Shift in test [2] was found to be 0.22. The Change in Cl- current in test [3] came out at 0.71. In addition, the figures for the ED50 in the test filed under Mus musculus [4] and with Rattus norvegicus were over 30 mg/kg and over 50 mg/kg, respectively. For the same compound, in the test with Mus musculus [9], the Control turned out to be 102%. Besides, the Acute electroshock activity entry in the test on Mus musculus [8] is “inactive”.
In turn, `C[C@@H]1CN(C(=O)N2Cc3c(C(=O)OC(C)(C)C)ncn3-c3ccc(Cl)cc32)C[C@H](C)N1S(C)(=O)=O.ClCCl` displayed an inhibition in test [7] of 8%. Also, the Ki in test [1] came to 4.18 nM. Besides, the Shift in test [2] was 0.76. In test [3], this compound gave a Change in Cl- current of 0.9. For the same compound, the ED50 was over 30 mg/kg in the test filed under Mus musculus [4] and over 50 mg/kg in the test on Rattus norvegicus. Also, the Acute electroshock activity entry in the test with Mus musculus [8] is “inactive”.
`CCCC(=O)O.CCN1[C@H](C)CN(C(=O)N2Cc3c(C(=O)OC(C)(C)C)ncn3-c3ccc(Cl)cc32)C[C@@H]1C`: the inhibition in test [7] was determined as 84%. This compound also had a Ki in test [1] of 10.5 nM. For the same compound, the Shift in test [2] is 0.15. The results for the Change in Cl- current in test [3] and in test [6] were 0.5 and 0.94, respectively. Also, the ED50 was over 30 mg/kg in the test filed under Mus musculus [4] and 3.7 mg/kg in the test on Rattus norvegicus. This compound also returned a Control with Mus musculus [9] of 88%. The Acute electroshock activity result with Mus musculus [8] is “inactive”.
In test [7], `CC1(C)CN(C(=O)N2Cc3c(C(=O)OC(C)(C)C)ncn3-c3ccc(Cl)cc32)CC(C)(C)N1` returned an inhibition of 47%. Moreover, in test [1], the Ki stood at 3.2 nM. The Shift in test [2] worked out at 0.77. In test [3], the Change in Cl- current was 1.14. Moreover, the ED50 in the test filed under Mus musculus [4] was over 30 mg/kg; with Rattus norvegicus, 3.7 mg/kg. The compound also registered a Control in the test on Mus musculus [9] of 40%. Besides, the Acute electroshock activity entry with Mus musculus [5] is “Active”.
`CC(C)(C)OC(=O)c1ncn2c1CN(C(=O)N1CCN(C3CC3)CC1)c1cc(Cl)ccc1-2` yielded an inhibition in test [7] of 24%. In addition, the Ki in test [1] stood at 5.39 nM. In test [2], the Shift is 0.76. For the same compound, the values for the Change in Cl- current in test [3] and in test [6] were 0.75 and 0.42, respectively. Moreover, the ED50 in the test listed under Mus musculus [4] is over 30 mg/kg; in the test on Rattus norvegicus, 12.5 mg/kg. Further, the Acute electroshock activity result in the test with Mus musculus [8] is “inactive”.
`CC(C)(C)OC(=O)c1ncn2c1CN(C(=O)N1CCN(c3ccccn3)CC1)c1cc(Cl)ccc1-2` yielded an inhibition in test [7] of 3.4%. The inhibition constant (Ki) in [1] is 15.1 nM. For the same compound, in test [2], the Shift is 0.32. The Change in Cl- current in [3] was 0.83; in test [6], 0.35. Besides, the ED50 in the test listed under Mus musculus [4] is over 30 mg/kg; in the test with Rattus norvegicus, over 50 mg/kg. The Acute electroshock activity result with Mus musculus [5] is “Active”.
For the compound `CC(=O)N1[C@H](C)CN(C(=O)N2Cc3c(C(=O)OC(C)(C)C)ncn3-c3ccc(Cl)cc32)C[C@@H]1C`, the inhibition in [7] is 22%. For the same compound, the Ki in test [1] turned out to be 4.66 nM. For the same compound, the Shift in [2] stood at 0.94. Also, the Change in Cl- current in test [3] turned out to be 0.79. Moreover, the ED50 in the test filed under Mus musculus [4] is over 30 mg/kg; in the test with Rattus norvegicus, 14.8 mg/kg. Besides, in the test on Mus musculus [5], the Acute electroshock activity result is “Active”.
As for `CC(C)(C)OC(=O)c1ncn2c1CN(C(=O)N1CC3CC1CN3)c1cc(Cl)ccc1-2` (centres undefined), the inhibition in [7] came out at 4%. In addition, affinity in [1] was put at a Ki of 30.1 nM. Also, the Shift in test [2] was 0.33. The Change in Cl- current in test [3] stood at 0.5; in [6], 0.3. In addition, the Acute electroshock activity result in the test with Mus musculus [8] was “inactive”. In the test with Rattus norvegicus, this compound came in with an ED50 of over 50 mg/kg.
As for `CC(C)(C)OC(=O)c1ncn2c1CN(C(=O)N1CCN(CC(F)(F)F)CC1)c1cc(Cl)ccc1-2`, the inhibition in [7] turned out to be 10%. The compound also gave a Ki in [1] of 10.9 nM. The Shift in test [2] stood at 0.81. For the same compound, the Change in Cl- current is 1 in test [3] and 0.8 in test [6]. Also, the ED50 is over 30 mg/kg in the test filed under Mus musculus [4] and over 50 mg/kg with Rattus norvegicus. Besides, the Acute electroshock activity result with Mus musculus [8] is “inactive”.
`C[C@@H]1CN(C(=O)N2Cc3c(C(=O)OC(C)(C)C)ncn3-c3ccc(Cl)cc32)C[C@H](C)N1CC(F)(F)F`: the inhibition in [7] turned out to be 19%. The Ki in test [1] stood at 37.8 nM. Moreover, in test [2], the Shift is 0.67. Also, the Change in Cl- current in [3] was determined as 0; in [6], 0.5. Moreover, the ED50 in the test listed under Mus musculus [4] is over 30 mg/kg; in the test with Rattus norvegicus it was 42 mg/kg. Besides, in the test on Mus musculus [8], the Acute electroshock activity result was “inactive”.
In turn, `C[C@@H]1CN(C(=O)N2Cc3c(C(=O)OC(C)(C)C)ncn3-c3ccc(C(F)(F)F)cc32)C[C@H](C)N1C` displayed an inhibition in test [7] of 17%. In [1], this compound had a Ki of 31.4 nM. In test [2], the Shift was determined as 0.26. In addition, the Change in Cl- current in [3] was determined as 0.81. Also, the ED50 in the test listed under Mus musculus [4] came out at 21.8 mg/kg; in the test on Rattus norvegicus, 6.2 mg/kg. Moreover, the Acute electroshock activity result in the test with Mus musculus [5] was “Active”.
The compound `CN1CCN(C(=O)N2Cc3c(C(=O)OC(C)(C)C)ncn3-c3ccc(Cl)cc32)CC1(C)C` had an inhibition in test [7] of 11%. In addition, in [1], the Ki amounted to 4.35 nM. Further, in test [2], the Shift worked out at 0.21. For the same compound, the Change in Cl- current was found to be 0.5 in [3] and 1.1 in [6]. The ED50 in the test listed under Mus musculus [4] was over 30 mg/kg; with Rattus norvegicus, 35.3 mg/kg. Besides, the Acute electroshock activity result with Mus musculus [8] was “inactive”.

The values are drawn from ChEMBL document CHEMBL1132620, “Piperazine imidazo[1,5-a]quinoxaline ureas as high-affinity GABAA ligands of dual functionality” (J Med Chem, 1999).
